In brackets after ≈: the same amount, converted by molar mass. Activity calls are given as the source filed them. The calls are words filed in the database; no cut-off is given here.
Columns and labels:
[1] = system: Cutibacterium acnes; test: Antimicrobial activity at lag growth phase of Propionibacterium acnes ATCC 11827 assessed as log units reduction in CFU/ml at 25 ug/ml after 48 hrs by time-kill curve method; type: functional
How it was run: (§1)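 A 30 µl aliquot of two-day-old culture went into 3 ml NYG broth (initial inoculum 1 × 10^6 to 5 × 10^6 CFU/ml). Compound, dissolved in DMF, was added at set times after incubation began. Viable counts were taken 24 and 48 h after addition from serial 10-fold dilutions plated on Actinomyces agar, incubated anaerobically 3 days at 37°.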

[2] = system: Cutibacterium acnes; test: Antimicrobial activity at exponential growth phase of Propionibacterium acnes ATCC 11827 assessed as log units reduction in CFU/ml at 25 ug/ml after 48 hrs by time-kill curve method; type: functional, organism-based; how it was run: as §1
[3] = system: Cutibacterium acnes; test: Antimicrobial activity Propionibacterium acnes ATCC 11827 after 2 days by broth dilution method; type: functional
How it was run: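 Serial twofold dilutions in DMF; 30 µl of each added to 3 ml NYG broth (0.8% nutrient broth, 0.5% yeast extract, 0.1% glucose), then inoculated with 30 µl of a two-day-old culture. Incubated 2 days at 37°; growth read as turbidity (OD 660 nm). MIC is the lowest concentration giving complete growth inhibition, determined at least twice.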

[4] = system: Cutibacterium acnes; test: Antimicrobial activity at exponential growth phase of Propionibacterium acnes ATCC 11827 assessed as log units reduction in CFU/ml at 6.25 ug/ml after 48 hrs by time-kill curve method; type: functional, organism-based
How it was run: (§2)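 Growth-phase time-kill: P. acnes ATCC 11827 was grown in NYG broth from a 1 × 10^6 to 5 × 10^6 CFU/ml inoculum. The compound (DMF stock) was added after 0, 8 or 32 h of incubation. Viable counts were taken 24 and 48 h after addition by serial 10-fold dilution plating on Actinomyces agar, incubated anaerobically at 37° for 3 days. Reduction is expressed as log CFU/ml.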

[5] = system: Cutibacterium acnes; test: Antimicrobial activity at exponential growth phase of Propionibacterium acnes ATCC 11827 assessed as log units reduction in CFU/ml at 1.56 ug/ml after 48 hrs by time-kill curve method; type: functional, organism-based; how it was run: as §2
[6] = system: Cutibacterium acnes; test: Antimicrobial activity Propionibacterium acnes ATCC 11827 at 1.56 ug/ml after 3 days by time-kill curve method; type: functional, organism-based
How it was run: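 P. acnes ATCC 11827, from a two-day-old culture, was inoculated into NYG broth (0.8% nutrient broth, 0.5% yeast extract, 0.1% glucose) containing the compound predissolved in DMF. Initial inoculum was 1 × 10^6 to 5 × 10^6 CFU/ml. Viable counts were taken at 8, 24 and 48 h from serial 10-fold dilutions on Actinomyces agar, incubated anaerobically at 37° for 3 days.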

[7] = Cutibacterium acnes, ATCC 11827, 48 h
[8] = Cutibacterium acnes, ATCC 11827, 48 h, read-out: MIC

| SMILES | MIC [3, 8] [µg/mL] | further results |
| --- | --- | --- |
| CCCCCCCCCCCCCCCO | 0.78 (≈ 3.41 µM) | Activity [1]: >2; Activity [2]: Active; MBC [3, 7]: 1.56 µg/mL (≈ 6.83 µM); Activity [4]: inactive; Activity [5]: inactive; Activity [6]: Active |
| CCCCCCCCCCCCCCCCCO | > 800 | – |
| CCCCCCCCc1cccc(O)c1C(=O)O | 3.13 (≈ 12.5 µM) | – |
| CCCCCCCCCCc1cccc(O)c1C(=O)O | 1.56 (≈ 5.6 µM) | – |
| CCCCCCCCCCC(C)O (configuration not stated) | 12.5 (≈ 67.1 µM) | – |
| CCCCCCCCCCCCCCC(C)O (configuration not stated) | 0.78 (≈ 3.22 µM) | – |
| CCCCCCCCCCCCC(C)O (configuration not stated) | 3.13 (≈ 14.6 µM) | – |
| CCC/C=C\C/C=C\CCCCCCCc1cccc(O)c1C(=O)O | 0.78 (≈ 2.26 µM) | – |
| CCCCCCCCCCCCc1cccc(O)c1C(=O)O | 0.39 (≈ 1.27 µM) | – |
| CCCCCCCCCCCCCCCCCCCCc1cccc(O)c1C(=O)O | > 800 | – |
| CCCCCCC(O)CC (configuration not stated) | 200 (≈ 1390 µM) | – |
| CCCCCc1cccc(O)c1C(=O)O | 100 (≈ 480 µM) | – |
| Cc1cccc(O)c1C(=O)O | 200 (≈ 1310 µM) | – |
| CCCCCCC(C)O (configuration not stated) | 800 (≈ 6140 µM) | – |
| CCCCCCCCCCCCCCCCC(C)O (configuration not stated) | > 800 | – |
| C=C1[C@H]2CC[C@H](C2)C1(C)C | 25 (≈ 184 µM) | – |
| CCCCCCCCCCCCCCCCCCCCO [1-EICOSANOL] | > 800 | – |
| CCCCCCCO [1-HEPTANOL] | 400 (≈ 3440 µM) | MBC [3, 7]: 800 µg/mL (≈ 6880 µM) |
| CCCCCCO [1-HEXANOL] | > 800 | – |
| CCCCCC(C)O (configuration not stated) [2-HEPTANOL] | 800 (≈ 6880 µM) | – |

| SMILES | MIC [3, 8] [µg/mL] | further results |
| --- | --- | --- |
| CCCCC(C)O (configuration not stated) [2-HEXANOL] | 800 (≈ 7830 µM) | – |
| CCCCCCCC(C)O (configuration not stated) [2-NONANOL] | 400 (≈ 2770 µM) | – |
| CCCCC(O)CC (configuration not stated) [3-HEPTANOL] | 800 (≈ 6880 µM) | – |
| CCCCCC(O)CC (configuration not stated) [3-OCTANOL] | 400 (≈ 3070 µM) | – |
| CC1=C[C@@H]2C(=C(C)CC[C@H]2C(C)C)CC1 [(+)-DELTA-CADINENE] | 3.13 (≈ 15.3 µM) | – |
| C=C1[C@@H]2CC[C@@H](C2)C1(C)C [(-)-CAMPHENE] | 25 (≈ 184 µM) | – |
| CC(C)C1=CC2=CC[C@@H]3[C@](C)(CCC[C@@]3(C)C(=O)O)[C@H]2CC1 [ABIETIC ACID] | 25 (≈ 82.7 µM) | – |
| C/C1=C\CC/C(C)=C/CC(C)(C)/C=C/C1 [ALPHA-HUMULONE] | 3.13 (≈ 15.3 µM) | – |
| CC1=CCC2CC1C2(C)C (stereo not drawn) [ALPHA-PINENE] | 25 (≈ 184 µM) | – |
| CC1=CC[C@@H](C(C)(C)O)CC1 [ALPHA-TERPINEOL] | 100 (≈ 648 µM) | – |
| C=CC/C=C\C/C=C\CCCCCCCc1cccc(O)c1C(=O)O [ANACARDIC ACID] | 0.78 (≈ 2.28 µM) | – |
| CCCCCCCCCCCCCCCc1cccc(O)c1C(=O)O [ANACARDIC ACID] | 0.78 (≈ 2.24 µM) | MIC [3]: 0.78 µg/mL (≈ 2.24 µM) |
| C/C=C/c1ccc(OC)cc1 [ANETHOLE] | 100 (≈ 675 µM) | – |
| C=C1CC/C=C(\C)CC[C@@H]2[C@@H]1CC2(C)C [BETA-CARYOPHYLLENE] | 6.25 (≈ 30.6 µM) | – |
| C=C1CCC2CC1C2(C)C (stereo not drawn) [BETA-PINENE] | 100 (≈ 734 µM) | – |
| CC[C@H](CC[C@@H](C)[C@H]1CC[C@H]2[C@@H]3CC=C4C[C@@H](O)CC[C@]4(C)[C@H]3CC[C@]12C)C(C)C [BETA-SITOSTEROL] | > 800 | – |
| CC1(C)C2CCC1(C)C(O)C2 (configuration not stated) [BORNEOL] | 200 (≈ 1300 µM) | – |
| Cn1c(=O)c2c(ncn2C)n(C)c1=O [CAFFEINE] | > 400 | – |
| CC12CCC(CC1=O)C2(C)C (configuration not stated) [CAMPHOR] | 200 (≈ 1310 µM) | – |
